From ChEMBL document CHEMBL3877325, “Novel salicylanilides from 4,5-dihalogenated salicylic acids: Synthesis, antimicrobial activity and cytotoxicity” (Bioorg Med Chem, 2017)
≈ marks a conversion by molar mass, not a printed value.

How the values were obtained:
[1] = Selectivity index, ratio of IC50 for human HepG2 cells to MIC for Mycobacterium tuberculosis H37Rv after 21 days; assay type: toxicity, cell-based; details: HepG2 cells versus Mycobacterium tuberculosis H37Rv, read-out: Selectivity Index
Method in brief: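 HepG2 cells (passages 33-37) seeded at 1 × 10^4 per well and treated next day with 0.1–100 µM in triplicate. After 24 h at 37 °C, 5% CO2, MTS reagent added for 2 h and absorbance read at 490 nm. IC50 taken from viability relative to untreated control, then divided by the 21-day H37Rv MIC.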

Mycobacterium kansasii [2] = experiment: Antimycobacterial activity against Mycobacterium kansasii isolate 6509/96 after 7 days by micromethod; assay type: functional; details: isolate 6509/96, 168 h
Method in brief: (§1)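 MIC in Šula's semisynthetic medium at 37 °C, read after 7, 14 and 21 days. Inoculum is strain dilution 10^-4; 235/80 is a collection strain and 6509/96 a clinical isolate. Compounds are added as DMSO solutions at 500, 250, 125, 62.5, 32, 16, 8, 4, 2, 1 and 0.5 µM. INH (in sterile water) and PAS are the reference drugs.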

Mycobacterium avium [3] = experiment: Antimycobacterial activity against Mycobacterium avium My 330/80 after 14 days by micromethod; assay type: functional; details: My 330/80, 336 h
Method in brief: (§2)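 M. avium My 330/80 (collection strain) inoculated at 10^-5 dilution into Šula's semisynthetic medium. Compounds added from DMSO solutions at 500, 250, 125, 62.5, 32, 16, 8, 4, 2, 1 and 0.5 µM. MIC determined by micromethod at 37 °C, read after 14 and 21 days.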

Mycobacterium kansasii [4] = experiment: Antimycobacterial activity against Mycobacterium kansasii isolate 6509/96 after 14 days by micromethod; assay type: functional; details: isolate 6509/96, 336 h; method in brief: as §1
[5] = test system: Mycobacterium tuberculosis; experiment: Antimycobacterial activity against Mycobacterium tuberculosis H37Rv My 331/88 after 14 days by micromethod; assay type: functional; details: H37Rv My 331/88, 336 h
Method in brief: (§3)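 MIC micromethod in Šula's semisynthetic medium at 37 °C, read after 14 and 21 days. Compounds added as DMSO solutions at 500 down to 0.5 µM (twofold-type series: 500, 250, 125, 62.5, 32, 16, 8, 4, 2, 1, 0.5 µM). Isoniazid standard given in sterile water.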

Mycobacterium avium [6] = experiment: Antimycobacterial activity against Mycobacterium avium My 330/80 after 21 days by micromethod; assay type: functional; details: My 330/80, 504 h; method in brief: as §2
Mycobacterium kansasii [7] = experiment: Antimycobacterial activity against Mycobacterium kansasii isolate 235/80 after 7 days by micromethod; assay type: functional; details: isolate 235/80, 168 h; method in brief: as §1
Mycobacterium kansasii [8] = experiment: Antimycobacterial activity against Mycobacterium kansasii isolate 235/80 after 21 days by micromethod; assay type: functional; details: isolate 235/80, 504 h; method in brief: as §1
[9] = Cytotoxicity against human HepG2 cells assessed as reduction in cell viability after 24 hrs by MTS assay; assay type: toxicity, cell-based
Method in brief: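 HepG2 cells (passages 33-37) are grown in MEM with 10% FBS, L-glutamine and non-essential amino acids. They are seeded at 1 × 10^4 cells/well and treated next day with 0.1-100 µM in triplicate for 24 h at 37 °C, 5% CO2. MTS reagent is added for 2 h and A490 read.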

Mycobacterium kansasii [10] = experiment: Antimycobacterial activity against Mycobacterium kansasii isolate 235/80 after 14 days by micromethod; assay type: functional; details: isolate 235/80, 336 h; method in brief: as §1
Mycobacterium kansasii [11] = experiment: Antimycobacterial activity against Mycobacterium kansasii isolate 6509/96 after 21 days by micromethod; assay type: functional; details: isolate 6509/96, 504 h; method in brief: as §1
[12] = test system: Mycobacterium tuberculosis; experiment: Antimycobacterial activity against Mycobacterium tuberculosis H37Rv My 331/88 after 21 days by micromethod; assay type: functional; details: H37Rv My 331/88, 504 h; method in brief: as §3

| Structure (SMILES) | selectivity ratio at 504 h [1] | MIC (Mycobacterium kansasii [2]) [µM] | MIC (Mycobacterium avium [3]) [µM] | MIC (Mycobacterium kansasii [4]) [µM] | MIC [5] [µM] | MIC (Mycobacterium avium [6]) [µM] | MIC (Mycobacterium kansasii [7]) [µM] | MIC (Mycobacterium kansasii [8]) [µM] | IC50 at 24 h [9] [µM] | MIC (Mycobacterium kansasii [10]) [µM] | MIC (Mycobacterium kansasii [11]) [µM] | MIC [12] [µM] |
| --- | --- | --- | --- | --- | --- | --- | --- | --- | --- | --- | --- | --- |
| O=C(Nc1cc(C(F)(F)F)cc(C(F)(F)F)c1)c1ccc(Br)cc1O | 2.02 | 8 (≈ 3.43 µg/mL) | 32 (≈ 13.7 µg/mL) | 16 (≈ 6.85 µg/mL) | 2 (≈ 0.856 µg/mL) | 32 (≈ 13.7 µg/mL) | 8 (≈ 3.43 µg/mL) | 16 (≈ 6.85 µg/mL) | 8.08 | 8 (≈ 3.43 µg/mL) | 16 (≈ 6.85 µg/mL) | 4 (≈ 1.71 µg/mL) |
| O=C(Nc1ccc(Br)cc1)c1cc(Cl)c(Br)cc1O | 4.89 | 4 (≈ 1.62 µg/mL) | 32 (≈ 13 µg/mL) | 8 (≈ 3.24 µg/mL) | 2 (≈ 0.811 µg/mL) | 32 (≈ 13 µg/mL) | 4 (≈ 1.62 µg/mL) | 8 (≈ 3.24 µg/mL) | 9.78 | 8 (≈ 3.24 µg/mL) | 8 (≈ 3.24 µg/mL) | 2 (≈ 0.811 µg/mL) |
| O=C(Nc1cc(C(F)(F)F)cc(C(F)(F)F)c1)c1cc(Cl)c(Br)cc1O | 2.4 | 8 (≈ 3.7 µg/mL) | 32 (≈ 14.8 µg/mL) | 8 (≈ 3.7 µg/mL) | 2 (≈ 0.925 µg/mL) | 32 (≈ 14.8 µg/mL) | 8 (≈ 3.7 µg/mL) | 8 (≈ 3.7 µg/mL) | 4.8 | 8 (≈ 3.7 µg/mL) | 8 (≈ 3.7 µg/mL) | 2 (≈ 0.925 µg/mL) |
| O=C(Nc1ccc(Cl)c(Cl)c1)c1ccc(Br)cc1O | 8.84 | 4 (≈ 1.44 µg/mL) | 16 (≈ 5.78 µg/mL) | 4 (≈ 1.44 µg/mL) | 1 (≈ 0.361 µg/mL) | 16 (≈ 5.78 µg/mL) | 4 (≈ 1.44 µg/mL) | 4 (≈ 1.44 µg/mL) | 17.7 | 4 (≈ 1.44 µg/mL) | 8 (≈ 2.89 µg/mL) | 2 (≈ 0.722 µg/mL) |
| O=C(Nc1ccc(C(F)(F)F)cc1)c1cc(Br)c(Br)cc1O | 3.13 | 4 (≈ 1.76 µg/mL) | 32 (≈ 14 µg/mL) | 4 (≈ 1.76 µg/mL) | 2 (≈ 0.878 µg/mL) | 62.5 (≈ 27.4 µg/mL) | 4 (≈ 1.76 µg/mL) | 4 (≈ 1.76 µg/mL) | 6.25 | 4 (≈ 1.76 µg/mL) | 4 (≈ 1.76 µg/mL) | 2 (≈ 0.878 µg/mL) |
| O=C(Nc1ccc(Cl)c(Cl)c1)c1cc(Cl)c(Br)cc1O | 2.76 | 8 (≈ 3.16 µg/mL) | 125 (≈ 49.4 µg/mL) | 8 (≈ 3.16 µg/mL) | 2 (≈ 0.791 µg/mL) | 125 (≈ 49.4 µg/mL) | 8 (≈ 3.16 µg/mL) | 8 (≈ 3.16 µg/mL) | 11.1 | 8 (≈ 3.16 µg/mL) | 8 (≈ 3.16 µg/mL) | 4 (≈ 1.58 µg/mL) |
| O=C(Nc1ccc(Br)cc1)c1cc(Br)c(Br)cc1O | 4.47 | 8 (≈ 3.6 µg/mL) | 32 (≈ 14.4 µg/mL) | 8 (≈ 3.6 µg/mL) | 4 (≈ 1.8 µg/mL) | 32 (≈ 14.4 µg/mL) | 4 (≈ 1.8 µg/mL) | 8 (≈ 3.6 µg/mL) | 17.9 | 8 (≈ 3.6 µg/mL) | 8 (≈ 3.6 µg/mL) | 4 (≈ 1.8 µg/mL) |
| O=C(Nc1ccc(C(F)(F)F)cc1)c1cc(Cl)c(Br)cc1O | 3.26 | 4 (≈ 1.58 µg/mL) | 32 (≈ 12.6 µg/mL) | 4 (≈ 1.58 µg/mL) | 1 (≈ 0.395 µg/mL) | 32 (≈ 12.6 µg/mL) | 4 (≈ 1.58 µg/mL) | 4 (≈ 1.58 µg/mL) | 6.52 | 4 (≈ 1.58 µg/mL) | 4 (≈ 1.58 µg/mL) | 2 (≈ 0.789 µg/mL) |
| O=C(Nc1ccc(Cl)c(Cl)c1)c1cc(Br)c(Br)cc1O | 1.99 | 8 (≈ 3.52 µg/mL) | 62.5 (≈ 27.5 µg/mL) | 8 (≈ 3.52 µg/mL) | 2 (≈ 0.88 µg/mL) | 62.5 (≈ 27.5 µg/mL) | 8 (≈ 3.52 µg/mL) | 8 (≈ 3.52 µg/mL) | 7.96 | 8 (≈ 3.52 µg/mL) | 8 (≈ 3.52 µg/mL) | 4 (≈ 1.76 µg/mL) |
| O=C(Nc1cc(C(F)(F)F)cc(C(F)(F)F)c1)c1cc(Br)c(Br)cc1O | 1.5 | 8 (≈ 4.06 µg/mL) | 16 (≈ 8.11 µg/mL) | 8 (≈ 4.06 µg/mL) | 2 (≈ 1.01 µg/mL) | 32 (≈ 16.2 µg/mL) | 4 (≈ 2.03 µg/mL) | 8 (≈ 4.06 µg/mL) | 3 | 8 (≈ 4.06 µg/mL) | 8 (≈ 4.06 µg/mL) | 2 (≈ 1.01 µg/mL) |
| Nc1ccc(C(=O)O)c(O)c1 [AMINOSALICYLIC ACID] |  | 32 (≈ 4.9 µg/mL) | 32 (≈ 4.9 µg/mL) | 125 (≈ 19.1 µg/mL) | 62.5 (≈ 9.57 µg/mL) | 125 (≈ 19.1 µg/mL) | 125 (≈ 19.1 µg/mL) | > 1000 |  | 1000 (≈ 153 µg/mL) | 500 (≈ 76.6 µg/mL) | 62.5 (≈ 9.57 µg/mL) |
| NNC(=O)c1ccncc1 [ISONIAZID] |  | 4 (≈ 0.549 µg/mL) | > 250 | 8 (≈ 1.1 µg/mL) | 0.5 (≈ 0.0686 µg/mL) | > 250 | > 250 | > 250 |  | > 250 | 8 (≈ 1.1 µg/mL) | 1 (≈ 0.137 µg/mL) |
